{"data": "Assay results of several laboratories", "target": "Casein kinase I isoform alpha (CSNK1A1, Homo sapiens, UniProt P48729)", "One construct used (P48729 1-304)": "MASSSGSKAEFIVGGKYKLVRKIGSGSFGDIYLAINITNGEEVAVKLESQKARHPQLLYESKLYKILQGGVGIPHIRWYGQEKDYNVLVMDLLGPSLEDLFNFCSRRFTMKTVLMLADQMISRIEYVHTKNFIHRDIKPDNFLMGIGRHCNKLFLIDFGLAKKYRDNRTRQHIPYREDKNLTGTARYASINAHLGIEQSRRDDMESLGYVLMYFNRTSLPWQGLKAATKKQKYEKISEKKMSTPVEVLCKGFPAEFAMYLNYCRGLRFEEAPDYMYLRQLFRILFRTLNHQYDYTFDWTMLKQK", "note": "Each line is one published result; the experiments were not run side by side."}
{"Compound": "C1=C/COCc2cc(ccc2OCCN2CCCC2)Nc2nccc(n2)-c2cccc(c2)COC/1", "assay": "binding", "setting": "0.1 µM", "endpoint": "remaining binding", "value": "85%"}
{"Compound": "C[C@H]1CC[C@H](n2c3cnccc3c3cnc(Nc4ccc5c(n4)CCN(C(=O)CO)C5)nc32)CC1", "assay": "cell-free assay", "setting": "1 µM", "endpoint": "remaining signal", "value": "94%"}
{"Compound": "CC#CC(=O)N1CCC[C@H]1c1nc(-c2ccc(C(=O)Nc3ccccn3)cc2)c2c(N)nccn12", "assay": "enzyme activity, inhibitor", "setting": "1 µM", "endpoint": "inhibition", "value": "21%"}
{"Compound": "COc1ccc2oc(-c3ccc4nc(N)oc4c3)c/c(=N\\c3ccccc3NC(=O)CCN)c2c1", "assay": "binding", "setting": "1 µM", "endpoint": "remaining binding", "value": "102%"}
{"Compound": "CO[C@@H]1[C@H](N(C)C(=O)c2ccccc2)C[C@H]2O[C@]1(C)n1c3ccccc3c3c4c(c5c6ccccc6n2c5c31)C(=O)NC4", "assay": "enzyme activity, inhibitor", "setting": "1 µM", "endpoint": "inhibition", "value": "33%"}
{"Compound": "c1cc(Nc2cc(C3CC3)n[nH]2)nc(Nc2ccc3nc[nH]c3c2)n1", "assay": "binding, SPR", "endpoint": "kon", "value": "5.43e+08 M⁻¹ s⁻¹"}
{"Compound": "COc1ccc2[nH]c3c4[nH]c5ccc(OC)cc5c4c4c(c3c2c1)C(=O)NC4=O", "assay": "binding", "setting": "1 µM", "endpoint": "remaining binding", "value": "62%"}
{"Compound": "CCCCC(=O)Nc1ccc(-c2ccc3ncn(CCC)c(=O)c3c2)cn1", "assay": "binding, competition with immobilised ligand", "setting": "0.5 µM", "endpoint": "remaining binding", "value": "89%"}
{"Compound": "Cc1cc(O)c(-c2ccc([C@@H](C)CN(C)C)cc2)c2c1[nH]c(=O)c1sccc12", "assay": "enzyme activity, inhibitor", "setting": "0.1 µM", "endpoint": "inhibition", "value": "6.33%"}
{"Compound": "CC(C)S(=O)(=O)c1ccc2nccc(Nc3ccc4sc(C5CCCC5)nc4c3)c2c1", "assay": "enzyme activity, inhibitor", "setting": "1 µM", "endpoint": "activity vs control", "value": "103%"}
{"Compound": "c1cc(-c2cnn3cc(-c4ccc(OCCN5CCCCC5)cc4)cnc23)ccn1", "assay": "binding, SPR", "endpoint": "kon", "value": "2.49e+09 M⁻¹ s⁻¹"}
